Measurements published in PMC10739243 (ACS Bio & Med Chem Au, 2023).
Residues, ends and D or L forms follow the SMILES beside them.

Key:
pDNA = assay: DLS and ζ-potential of peptide/pDNA polyplex; type: physicochemical
In short: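 Plasmid was pEGFP-C2 (4.7 kb), isolated from E. coli DH5α, with purity checked by A260/A280. It was mixed with peptide (0–25 μM) in Tris-HCl (10 mM, pH 7.4). Hydrodynamic size was measured by dynamic light scattering in a 1 cm quartz cuvette, alongside ζ-potential.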

L929 cells [1] = assay: Cellular uptake mechanism by FACS; type: cell-based
[2] = tested on: plasmid DNA (pDNA, 4.7 kb); type: binding
ctDNA = assay: Hoechst; type: binding; conditions: Hoechst-bound ctDNA titrated with peptide, fluorescence at 460 nm
L929 cells [3] = assay: Cellular uptake of CF-labeled peptides by FACS; type: cell-based; conditions: 10 μM CF-labeled peptide, 6 h incubation
In short: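 L929 cells grown in DMEM with 10% FBS and 1% penicillin-streptomycin, seeded at 50×10^4 cells/well, and cultured 24 h. Treated 6 h with 10 μM carboxyfluorescein-labelled peptide. Washed with PBS (10 mM, pH 7.4), detached with 0.25% trypsin, pellet washed three times with PBS, then analysed by flow cytometry.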

[4] = Polyplex stability against NaCl, agarose gel retardation; type: physicochemical; conditions: pDNA condensed with 25 μM peptide, NaCl treatment

C[C@H](N)C(=O)N[C@@H](C)C(=O)N[C@@H](CCCCN)C(=O)N[C@@H](CCCCN)C(=O)N[C@@H](C)C(=O)N[C@@H](C)C(=O)N[C@@H](C)C(=O)N[C@@H](CCCCN)C(=O)N[C@@H](CCCCN)C(=O)N[C@@H](C)C(=O)N[C@@H](C)C(=O)N[C@@H](C)C(=O)N[C@@H](CCCCN)C(=O)N[C@@H](CCCCN)C(=O)N[C@@H](C)C(=O)N[C@@H](C)C(=O)N[C@@H](C)C(=O)N[C@@H](CCCCN)C(=O)N[C@@H](CCCCN)C(=O)N[C@@H](C)C(N)=O [Ku-A4] (H-AAKKAAAKKAAAKKAAAKKA-NH2; N-terminus assumed)
size of polyplex at higher peptide concentrations (pDNA; DLS, pDNA in Tris-HCl 10 mM pH 7.4, higher peptide concentrations (up to 25 μM)): 140 nm
ζ-potential of polyplex at 25 μM peptide (pDNA; DNA 200 ng/mL, 25 μM peptide): +16.4 mV
inhibition of cellular uptake by macropinocytosis inhibitor amiloride (L929 cells [1]): 48%
reduction of peptide uptake by energy depletion with NaN3 (L929 cells [1]; 0.1% NaN3 pre-incubated 1 h before peptide): 38%
cellular uptake at 4 °C (reduced to) (L929 cells [1]; 1 h pre-incubation at 4 °C then peptide 6 h at 4 °C): 18%
peptide concentration for complete condensation of DNA (gel) [2]: 3 µM
peptide concentration for complete Hoechst displacement (ctDNA): 10 µM
cell penetration efficacy (cellular uptake, FACS) (L929 cells [3]): superior cell penetration ability
NaCl concentration at which polyplex starts disassembling [4]: 250 mM
